The source made the active and inactive calls.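 Rule for the calls, unless noted: active = inhibition of the reporter signal at or above 50%; inactive = inhibition below 50%.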
How the values were obtained:
[1] = inhibitors of TNFa-induced NFkB p65 translocation, primary screen, imaging, HUVEC, MLSMR starter and 10KST1 sets (AID 438;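 active = inhibition above 20% together with a positive visual image hit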;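 note: compound added about 3h40 before a 20 min TNFalpha stimulation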;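 for inhibition: signal is the nuclear over cytoplasmic p65 intensity ratio per well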); conditions: HUVEC TNFa-induced p65 nuclear translocation; cell count: measured here: nuclei count (cytotoxicity indicator), at 2.08 µM; inhibition: at 2 µM, stronger effect = higher value, 0% TNFa-plus-vehicle, 100% no-TNFa wells
[2] = inhibitors of mutant huntingtin aggregation, primary screen, imaging, exon1htt(103Q)mCFP cells, high-content imaging (AID 483;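 active = visual image review flags a hit and inhibition of aggregation exceeds 20%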;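 note: compound exposure lasted 3 days before fixation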;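 for nuclei count: percent of the per-plate median nuclei count of sample wells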); conditions: exon1htt(103Q)mCFP cell line, aggregate imaging, at 2 µM; inhibition of aggregation: stronger effect = higher value; nuclei count: measured here: cell count, toxicity
[3] = inhibitors of E-selectin induction by TNFa, primary screen, imaging, HUVEC, immunofluorescence, MLSMR starter and 10KST1 sets (AID 487;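 active = visually confirmed hit in the image check and inhibition above 20%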;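 for inhibition: signal is fraction of cell area covered by stained E-selectin grains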;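 for nuclei count: 100% = median nuclei count of all wells on the same plate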); conditions: HUVEC TNFalpha-induced E-selectin immunofluorescence imaging, at 2 µM; inhibition: stronger effect = higher value; nuclei count: measured here: cell number, toxicity
[4] = molecular target: Voltage-gated potassium channel subunit beta-2 (Rattus norvegicus) (UniProt P62483); test: KvBeta enzyme negative modulators, primary screen, biochemical, NADPH fluorescence (AID 622;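 active = fluorescence slope higher than the sample average by over 3 SD, cut at about -0.22 in these data, passing the limit was not always enough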;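 note: slope of raw intensity against log time taken from 70 to 1610 s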); conditions: recombinant KvBeta, 4-cyanobenzaldehyde reduction, at 10 µM, stronger effect = higher value
[5] = molecular target: Voltage-gated potassium channel subunit beta-2 (Rattus norvegicus) (UniProt P62483); test: KvBeta positive modulators, primary screen, biochemical, NADPH fluorescence (AID 623;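 active = NADPH fluorescence slope more negative than the mean of all samples by about 3 SD, 99.7% confidence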;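 note: fluorescence intensity change per second fitted from 20 to 320 s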); conditions: Recombinant KvBeta, NADPH fluorescence decrease slope, 10 min; at 10 µM; stronger effect = lower value
[6] = molecular target: Muscarinic acetylcholine receptor M4 (Homo sapiens) (UniProt P08173); test: compounds altering M4/GIRK thallium flux, either direction, primary screen, M4 allosteric agonist project, cell-based, HEK293 M4/GIRK, BTC-AM (AID 625;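 active = fluorescence slope after compound addition differing from the mean of all tested samples at 99.7% confidence, mostly higher but some lower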;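 note: thallium influx through GIRK channels coupled to M4 in HEK293 cells with BTC-AM dye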); conditions: at 10 µM, actives lie on both sides
How it was run: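 assay system = HEK293 cells with M4 receptor and GIRK channels | medium = pH 7.3 thallium assay buffer | doses = 10 µM final, single point | timing = cells overnight at 37 °C, BTC-AM loading 1 h, reads 2 min total | signal = BTC-AM fluorescence, 1 Hz kinetic reads | read-out = post-addition slope, 15–24 s, of baseline-normalized fluorescence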

[7] = inhibitors of Sendai virus-induced IRF3 signaling, primary screen, TLR/RLR signaling modifier project, cell-based, Sendai virus stimulus, luciferase, 10K MLSCN set (AID 602276;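 active = inhibition at or above 50% at 10 µM; inactive = inhibition below 50%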;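 note: firefly luciferase from ISG56 promoter only with Renilla not read in this screen; 0% = Sendai virus plus DMSO and 100% = medium plus DMSO without virus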); conditions: HEK293 RL24 IRF3 luciferase reporter, at 10 µM, stronger effect = higher value
[8] = inhibitors of poly I:C-induced TLR3 signaling, primary screen, cell-based, poly I:C stimulus, luciferase, 10K MLSCN set (AID 602277); conditions: HEK293-TLR3 RL24 IRF3 luciferase reporter, at 10 µM, stronger effect = higher value

Voltage-gated potassium channel subunit beta-2 (Rattus norvegicus), sequence (P62483 whole entry, looked up): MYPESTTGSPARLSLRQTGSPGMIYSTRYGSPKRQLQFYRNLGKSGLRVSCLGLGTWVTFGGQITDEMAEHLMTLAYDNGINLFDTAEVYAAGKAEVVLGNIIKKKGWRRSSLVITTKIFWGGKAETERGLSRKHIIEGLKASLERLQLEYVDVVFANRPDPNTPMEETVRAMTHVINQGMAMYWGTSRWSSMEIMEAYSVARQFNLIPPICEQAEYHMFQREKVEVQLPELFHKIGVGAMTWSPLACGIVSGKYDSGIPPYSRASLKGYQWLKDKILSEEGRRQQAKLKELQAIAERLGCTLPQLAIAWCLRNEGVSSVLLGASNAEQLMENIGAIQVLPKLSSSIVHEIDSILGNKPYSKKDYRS
Muscarinic acetylcholine receptor M4 (Homo sapiens), sequence (P08173 whole entry, looked up): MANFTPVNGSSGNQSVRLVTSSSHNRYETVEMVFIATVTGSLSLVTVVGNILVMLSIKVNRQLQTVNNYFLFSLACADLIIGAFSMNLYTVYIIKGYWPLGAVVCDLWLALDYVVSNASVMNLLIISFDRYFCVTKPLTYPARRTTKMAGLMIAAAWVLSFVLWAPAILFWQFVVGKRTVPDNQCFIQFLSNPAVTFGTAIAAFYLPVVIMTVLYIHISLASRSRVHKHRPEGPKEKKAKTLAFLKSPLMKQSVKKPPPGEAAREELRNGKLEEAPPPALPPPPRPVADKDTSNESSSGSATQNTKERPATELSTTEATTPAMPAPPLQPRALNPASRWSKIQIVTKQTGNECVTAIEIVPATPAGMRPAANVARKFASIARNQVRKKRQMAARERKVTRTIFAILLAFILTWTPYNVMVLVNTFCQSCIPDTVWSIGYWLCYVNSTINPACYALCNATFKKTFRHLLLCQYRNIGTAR

Structure (SMILES)	cell count [1]	inhibition [1]	inhibition of aggregation [2]	nuclei count [2]	inhibition [3]	nuclei count [3]	fluorescence slope [4]	NADPH fluorescence slope [5]	fluorescence slope [6]	inhibition [7]	inhibition [8]
N#Cc1c(N2C(=O)C3C4C=CC(C4)C3C2=O)sc2c1CCC2 (stereo not drawn)	493	-24.7% (inactive)	-12.7% (inactive)	92.9%	-17.4% (inactive)	96.7%	-0.417 (inactive)	-5.2e-05 (inactive)	0.00524 (inactive)	14.5% (inactive)	18.6% (inactive)
Cc1ccc(Cn2ncc3c(NCCCN4CCOCC4)ncnc32)cc1	642	-14.6% (inactive)	13.9% (inactive)	84.8%	-8.1% (inactive)	98.3%	-0.568 (inactive)	-1.3e-05 (inactive)	0.00555 (inactive)	22.3% (inactive)	11.4% (inactive)
CC(C)CNC(=O)C1C2C=CC(C2)C1C(=O)O (stereo not drawn)	456	-2.9% (inactive)	-8.2% (inactive)	98.4%	-33.7% (inactive)	128%	-0.535 (inactive)	-4e-05 (inactive)	0.00535 (inactive)	13.4% (inactive)	20.4% (inactive)
CCOC(=O)NC(=O)CSc1nnc(C)s1	804	4.3% (inactive)	-0.4% (inactive)	105%	-130% (inactive)	135%	-0.421 (inactive)	-9.6e-06 (inactive)	0.00543 (inactive)	18.9% (inactive)	17.5% (inactive)
Cc1c(NS(=O)(=O)c2ccc3c(c2)c(=O)n(C)c(=O)n3C)c(=O)n(-c2ccccc2)n1C	394	-4.4% (inactive)	-4.4% (inactive)	124%	-27.8% (inactive)	115%	-0.412 (inactive)	0.000112 (inactive)	0.00512 (inactive)	11.2% (inactive)	25% (inactive)
CCC(C)NC(=O)c1cc(-c2ccc(OC)cc2)on1 (stereo not drawn)	689	-15.5% (inactive)	1.3% (inactive)	101%	13.2% (inactive)	108%	-0.286 (inactive)	-1.4e-05 (inactive)	0.00668 (inactive)	-45.5% (inactive)	-170% (inactive)
COCC(=O)N(Cc1ccccc1)c1ccccn1	354	4.9% (inactive)	1.6% (inactive)	94.8%	-58.3% (inactive)	153%	-0.599 (inactive)	-4.6e-05 (inactive)	0.00609 (inactive)	11.8% (inactive)	14.7% (inactive)
CCc1nnc(NC(=O)c2ccc(S(=O)(=O)NC3CCCCC3)cc2)s1	534	0.4% (inactive)	20.7% (inactive)	107%	-22.8% (inactive)	110%	-0.307 (inactive)	-6e-05 (inactive)	0.00791 (inactive)	0.752% (inactive)	-17.5% (inactive)

Source: PubChem BioAssay
